Measurements pooled from the literature.
Target: Cyclin-dependent kinase-like 5 (CDKL5, Homo sapiens, UniProt O76039)
One construct used (O76039 1-960): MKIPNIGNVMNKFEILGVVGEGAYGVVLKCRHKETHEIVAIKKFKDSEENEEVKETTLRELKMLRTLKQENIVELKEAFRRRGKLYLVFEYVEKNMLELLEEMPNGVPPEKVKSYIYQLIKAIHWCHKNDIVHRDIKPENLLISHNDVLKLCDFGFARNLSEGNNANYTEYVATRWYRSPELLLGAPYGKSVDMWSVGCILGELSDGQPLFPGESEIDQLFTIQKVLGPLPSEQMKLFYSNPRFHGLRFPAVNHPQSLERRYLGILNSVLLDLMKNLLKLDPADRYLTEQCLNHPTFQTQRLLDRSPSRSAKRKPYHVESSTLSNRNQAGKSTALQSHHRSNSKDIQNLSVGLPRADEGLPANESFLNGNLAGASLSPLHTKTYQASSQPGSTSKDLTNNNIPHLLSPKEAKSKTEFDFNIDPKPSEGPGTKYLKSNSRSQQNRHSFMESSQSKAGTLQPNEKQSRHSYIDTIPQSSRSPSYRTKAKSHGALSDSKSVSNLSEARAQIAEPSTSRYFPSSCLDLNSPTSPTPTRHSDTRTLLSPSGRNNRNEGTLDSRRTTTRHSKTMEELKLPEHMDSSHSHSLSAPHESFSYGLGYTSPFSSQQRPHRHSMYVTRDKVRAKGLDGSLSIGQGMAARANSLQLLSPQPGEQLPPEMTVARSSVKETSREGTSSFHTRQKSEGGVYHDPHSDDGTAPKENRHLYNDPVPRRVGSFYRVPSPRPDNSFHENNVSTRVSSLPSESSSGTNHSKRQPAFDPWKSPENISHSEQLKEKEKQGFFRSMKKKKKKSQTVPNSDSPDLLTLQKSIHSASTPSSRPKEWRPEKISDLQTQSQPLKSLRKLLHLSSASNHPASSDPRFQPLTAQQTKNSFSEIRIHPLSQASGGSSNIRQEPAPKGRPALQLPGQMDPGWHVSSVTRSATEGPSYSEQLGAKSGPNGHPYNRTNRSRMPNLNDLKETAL

Structure (SMILES) | observed | technique | concentration | remaining binding
C[C@H](c1ccc(F)cc1)N(Cc1cccc(C(=O)O)c1)C(=O)c1cnc2ccccc2c1 | binding | competition with immobilised ligand | 1 µM | 100%
C[C@@H](c1ccc(-n2cnc3c(N)ncnc32)cc1)N1CCc2nn(C)c(Cc3ccccc3)c2C1=O | binding | competition with immobilised ligand | 0.1 µM | 71%
CCCCN(CCCC)C(=O)CN1C[C@H](c2cc(OC)c3c(c2)OCO3)[C@@H](C(=O)O)[C@@H]1CC(C)(C)CCC | cell-free assay | competition with immobilised ligand | 1 µM | 71.4%
CCN1CCN(Cc2ccc(C(=O)Nc3ccc(C)c(Oc4ccc5c(c4)CC(=O)N5)c3)cc2C(F)(F)F)CC1 | binding | competition with immobilised ligand | 1 µM | 100%
CC1=C(C#N)C(c2ccc3c(c2)c(NC(=O)c2ccccc2C)nn3C)C(C#N)=C(C)N1 | binding | competition with immobilised ligand | 1 µM | 79%
C[C@@H]1CCN(c2nccc(-c3cnn4ncccc34)n2)C1 | binding |  | 1 µM | 86%
O=C(NCc1ncc(C(F)(F)F)cc1Cl)c1ccc2c(c1)C1(CCS(=O)(=O)CC1)[C@H](C1CC1)N2S(=O)(=O)c1ccc(F)cc1 | cell-free assay | competition with immobilised ligand | 1 µM | 78%
O=C(c1ccc(Nc2ncc(Cl)c(-c3cc4ccccc4s3)n2)cc1)N1CCC(N2CCCC2)CC1 | binding | competition with immobilised ligand | 1 µM | 32%
O=C(NCC1CCOCC1)c1n[nH]cc1NC(=O)c1c(F)cccc1F | binding | competition with immobilised ligand | 1 µM | 30%
O=C(NCCCN1CCOCC1)c1ccc(Nc2ncc(Cl)c(-c3ccc(Cl)s3)n2)cc1 | binding | competition with immobilised ligand | 1 µM | 26%
CC1CCCN1c1nccc(-c2cnn3ncccc23)n1 (stereo not drawn) | binding |  | 1 µM | 100%
COc1ncc2cc3ccccc3nc2c1C#N | binding | competition with immobilised ligand | 5 µM | 90%
COc1cnc(Nc2cccc(S(N)(=O)=O)c2)nc1N1CCN(c2ccccc2)CC1 | binding | competition with immobilised ligand | 1 µM | 72%
F[C@@H]1CCN(c2nccc(-c3cnn4ncccc34)n2)C1 | binding |  | 1 µM | 100%
Cc1cnc(Nc2ccc(C(=O)N3CCC(N4CCCC4)CC3)cc2)nc1-c1cc2ccccc2s1 | binding | competition with immobilised ligand | 1 µM | 69%
N[C@@H]1CCN(c2nccc(-c3cnn4ncccc34)n2)C1 | binding |  | 1 µM | 100%
c1cncc(-c2cccc(Nc3nccc(NC4CCCCC4)n3)c2)c1 | binding | competition with immobilised ligand | 10 µM | 38%
CNCc1ccccc1-c1csc([C@@H](C)Nc2nc(C)nc3cc(OC)c(OC)cc23)c1 | cell-free assay | competition with immobilised ligand | 1 µM | 94%
COc1ccnn2ncc(-c3ccnc(N(C)C)n3)c12 | binding |  | 1 µM | 86%
Cc1nccc(COC(=O)N2C[C@@H]3[C@@H](CNC(=O)c4ccc5[nH]nnc5c4)[C@@H]3C2)n1 | cell-free assay | competition with immobilised ligand | 1 µM | 87%
Cc1cnn2ncc(-c3ccnc(N(C)C)n3)c2c1 | binding |  | 1 µM | 86%
